From ChEMBL document CHEMBL4680253, “Hybrids of MEK inhibitor and NO donor as multitarget antitumor drugs” (Eur J Med Chem, 2020) come the findings set out here.

Molecules are shown by their SMILES.

For one data set, the system named is HCT-116. The data set is described as follows: Antiproliferative activity against human HCT116 cells harboring KRAS G13D mutant assessed as inhibition of cell viability after 96 hrs by Celltiter-Glo assay. Format: functional, cell-based. As to conditions: HCT-116, 96 h. (In ATP-based viability assays light output follows the ATP content of the culture.)
The test system of data set [1] is MDA-MB-231. Description: Antiproliferative activity against human MDA-MB-231 cells harboring KRAS G13D/BRAF G464V mutant assessed as inhibition of cell viability after 96 hrs by Celltiter-Glo assay. Format: functional, cell-based. As to conditions: MDA-MB-231, 96 h.
The nature of data set [2]: Prodrug release in human HCT-116 cells assessed as increase in intracellular NO level at 100 uM measured after 2 hr by DAF-FM DA reagent based laser confocal scanning microscopy. As to conditions: hct-116, 2 h.
Another data set concerns A549. Description: Antiproliferative activity against human A549 cells harboring KRAS G12S mutant assessed as inhibition of cell viability after 96 hrs by Celltiter-Glo assay. Format: functional, cell-based. The note with it: A549, 96 h.
The nature of data set [3]: Antiproliferative activity against human A375 cells harboring BRAF V600E mutant assessed as inhibition of cell viability after 96 hrs by Celltiter-Glo assay. Format: functional, cell-based, A375/R. As to conditions: A-375, 96 h.
The next data set deals with HL-60. Description: Antiproliferative activity against human HL60 cells harboring NRAS […] mutant assessed as inhibition of cell viability after 96 hrs by Celltiter-Glo assay. The data set is classed as functional, cell-based. As to conditions: HL-60, 96 h.
For a further data set, the system named is Vero. Description: Cytotoxicity against African green monkey Vero cells assessed as reduction in cell viability after 96 hrs by Celltiter-Glo assay. The data set is classed as cell-based. As to conditions: Chlorocebus sabaeus. The method in brief:
(§1)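 Cells kept at 37 °C in humidified 5% CO2 with 10% FBS; Vero in DMEM, HL7702 in RPMI-1640. Compounds added to plated cells and incubated 96 h at 37 °C. Viability read by CellTiter-Glo reagent added directly to the wells. IC50 fitted from the readings.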

The subject of another data set is L02. Description: Cytotoxicity against human HL7702 cells assessed as reduction in cell viability after 96 hrs by Celltiter-Glo assay. Format: cell-based. As to conditions: L02, 96 h. The essentials: as §1
The subject of data set [4] is MDA-MB-231. The data set is described as follows: Induction of apoptosis in human MDA-MB-231 cells assessed as late apoptotic cells at 10 uM incubated for 24 hrs by AnnexinV-FITC and propidium iodide staining based flow cytometry (reference value: 3.54%). Format: functional. In general terms: A flow cytometer gives signals particle by particle.
Data set [5] relates to MDA-MB-231. The data set is described as follows: Induction of apoptosis in human MDA-MB-231 cells assessed as necrotic cells at 10 uM incubated for 24 hrs by AnnexinV-FITC and propidium iodide staining based flow cytometry (reference value: 1.084%). The data set is classed as functional.
The subject of data set [6] is MDA-MB-231. Description: Induction of apoptosis in human MDA-MB-231 cells assessed as viable cells at 10 uM incubated for 24 hrs by AnnexinV-FITC and propidium iodide staining based flow cytometry (reference value: 90.962%). Format: functional. The note with it: read-out: Activity.
Data set [7] concerns MDA-MB-231. Description: Induction of apoptosis in human MDA-MB-231 cells assessed as early apoptotic cells at 10 uM incubated for 24 hrs by AnnexinV-FITC and propidium iodide staining based flow cytometry (reference value: 4.4%). The data set is classed as functional.

Broadly, the IC50 is the point on the concentration scale where inhibition reaches its midpoint.

Take `CNS(=O)(=O)Nc1cccc(Cc2c(C)c3ccc(OCCCO)cc3oc2=O)c1F`: the IC50 is 5340 nM in the data set on HCT-116, 1900 nM in the data set on MDA-MB-231 [1] and over 5000 nM in the data set on A549. The Drug metabolism result in data set [2] was “Metabolite_Notdetected”.

In the case of `Cc1c(Cc2cccc(NS(=O)(=O)NCC(F)(F)F)c2F)c(=O)oc2cc(OCCO)ccc12`, the IC50 is 930 nM in [3]; 10300 nM with HCT-116; 780 nM in the data set with HL-60; 7720 nM with MDA-MB-231 [1]; over 5000 nM with A549. Besides, the Drug metabolism result in data set [2] was “Metabolite_Notdetected”.

For `CCNS(=O)(=O)Nc1cccc(Cc2c(C)c3ccc(OCCO)cc3oc2=O)c1F`, the IC50 in [3] is 200 nM; in the data set with HCT-116, 5790 nM; in the data set on HL-60, 150 nM; in the data set on MDA-MB-231 [1], 2480 nM; in the data set on A549, over 5000 nM. Moreover, the Drug metabolism entry in data set [2] is on record as “Metabolite_Notdetected”.

Take `Cc1c(Cc2cccc(NS(=O)(=O)NC(C)C)c2F)c(=O)oc2cc(OCCOc3no[n+]([O-])c3S(=O)(=O)c3ccccc3)ccc12`: the IC50 in data set [3] came to 970 nM; in the data set on HCT-116 it was 1230 nM; in the data set with HL-60, 550 nM; in the data set on MDA-MB-231 [1] it was 860 nM; in the data set with A549, 2990 nM. Further, the Drug metabolism result in data set [2] is given as “Metabolite_Detected”.

Take `Cc1c(Cc2cccc(NS(=O)(=O)NC(C)C)c2F)c(=O)oc2cc(OCCO)ccc12`: the IC50 is 150 nM in data set [3]; 5090 nM in the data set with HCT-116; 140 nM with HL-60; 2380 nM with MDA-MB-231 [1]; over 5000 nM in the data set on A549. Moreover, in data set [2], the Drug metabolism result was “Metabolite_Notdetected”.

In the case of `CONS(=O)(=O)Nc1cccc(Cc2c(C)c3ccc(OCCOc4no[n+]([O-])c4S(=O)(=O)c4ccccc4)cc3oc2=O)c1F`, the IC50 in data set [3] is 870 nM; with HCT-116, 1010 nM; with HL-60 it was 5640 nM; with MDA-MB-231 [1], 310 nM; in the data set on A549 it was 3750 nM. Also, in data set [2], the Drug metabolism result is given as “Metabolite_Detected”.

For the compound `COCCNS(=O)(=O)Nc1cccc(Cc2c(C)c3ccc(OCCO)cc3oc2=O)c1F`, the IC50 is 360 nM in [3]; 6500 nM in the data set on HCT-116; 250 nM in the data set on HL-60; 2990 nM with MDA-MB-231 [1]; over 5000 nM with A549. Also, the Drug metabolism entry in data set [2] is given as “Metabolite_Notdetected”.

Consider `CNS(=O)(=O)Nc1cccc(Cc2c(C)c3ccc(OCCCCOc4no[n+]([O-])c4S(=O)(=O)c4ccccc4)cc3oc2=O)c1F`, for which the IC50 with HCT-116 turned out to be 2780 nM; in the data set on Vero, 2980 nM; in the data set on L02, 1930 nM; in the data set on MDA-MB-231 [1], 200 nM; in the data set on A549, 3490 nM. In [2], the Drug metabolism result is “Metabolite_Detected”.

Regarding `Cc1c(Cc2cccc(NS(=O)(=O)NCCC#N)c2F)c(=O)oc2cc(OCCO)ccc12`, the IC50 is 650 nM in [3]; 15400 nM in the data set with HCT-116; 390 nM with HL-60; 5490 nM in the data set on MDA-MB-231 [1]; over 5000 nM in the data set on A549. The Drug metabolism result in data set [2] is listed as “Metabolite_Notdetected”.

In the case of `CNS(=O)(=O)Nc1cccc(Cc2c(C)c3ccc(OCCO)cc3oc2=O)c1F`, the IC50 in data set [3] is 150 nM; with HCT-116, 3470 nM; in the data set with HL-60 it was 100 nM; in the data set on MDA-MB-231 [1], 2190 nM; in the data set with A549, over 5000 nM. Also, the Drug metabolism result in data set [2] is “Metabolite_Notdetected”.

Regarding `CNS(=O)(=O)Nc1cccc(Cc2c(C)c3ccc(OCCCCO)cc3oc2=O)c1F`, the results for the IC50 in the data set on HCT-116, with MDA-MB-231 [1] and with A549 were 7350 nM, 3200 nM and over 5000 nM, respectively. Moreover, the Drug metabolism entry in [2] is recorded as “Metabolite_Notdetected”.

Regarding `Cc1c(Cc2cccc(NS(=O)(=O)NCCC#N)c2F)c(=O)oc2cc(OCCOc3no[n+]([O-])c3S(=O)(=O)c3ccccc3)ccc12`, the half-inhibitory concentration (IC50) in data set [3] amounted to 660 nM; in the data set on HCT-116 it was 760 nM; in the data set on HL-60, 640 nM; in the data set with MDA-MB-231 [1], 270 nM; with A549, 2610 nM. Besides, in data set [2], the Drug metabolism entry is on record as “Metabolite_Detected”.

As for `CC(=O)Nc1cccc(-n2c(=O)n(C3CC3)c(=O)c3c(Nc4ccc(I)cc4F)n(C)c(=O)c(C)c32)c1` [TRAMETINIB], the IC50 in [3] came out at 2.4 nM; with HCT-116 it was 19 nM; in the data set with HL-60, 3 nM; with MDA-MB-231 [1], 18 nM; in the data set on A549, 460 nM.

In the case of `CCNS(=O)(=O)Nc1cccc(Cc2c(C)c3ccc(OCCOc4no[n+]([O-])c4S(=O)(=O)c4ccccc4)cc3oc2=O)c1F`, the IC50 in data set [3] was determined as 540 nM; with HCT-116, 720 nM; in the data set with HL-60, 290 nM; in the data set with MDA-MB-231 [1] it was 180 nM; in the data set with A549 it was 2570 nM. In addition, the Drug metabolism entry in data set [2] is given as “Metabolite_Detected”.

On to `CONS(=O)(=O)Nc1cccc(Cc2c(C)c3ccc(OCCO)cc3oc2=O)c1F`, for which, in data set [2], the Drug metabolism result was “Metabolite_Notdetected”.

Consider `COCCNS(=O)(=O)Nc1cccc(Cc2c(C)c3ccc(OCCOc4no[n+]([O-])c4S(=O)(=O)c4ccccc4)cc3oc2=O)c1F`, for which the IC50 in data set [3] was found to be 540 nM; in the data set on HCT-116, 710 nM; in the data set on HL-60, 310 nM; with MDA-MB-231 [1] it was 380 nM; in the data set on A549, 2270 nM. For the same compound, in data set [2], the Drug metabolism result is “Metabolite_Detected”.

Consider `Cc1c(Cc2cccc(NS(=O)(=O)NCC(F)(F)F)c2F)c(=O)oc2cc(OCCOc3no[n+]([O-])c3S(=O)(=O)c3ccccc3)ccc12`, for which the IC50 was 500 nM in [3]; 610 nM in the data set on HCT-116; 270 nM in the data set with HL-60; 130 nM in the data set on MDA-MB-231 [1]; 2510 nM with A549. In data set [2], the Drug metabolism entry was “Metabolite_Detected”.

For the compound `CCOC(=O)N1CCN(/[N+]([O-])=N/Oc2ccc([N+](=O)[O-])cc2[N+](=O)[O-])CC1`, the Activity was 19.2% in the data set on MDA-MB-231 [4], 2.444% with MDA-MB-231 [5] and 27.1% in the data set on MDA-MB-231 [7]. Moreover, the IC50 in data set [3] is 1990 nM; in the data set with HCT-116, 500 nM; with Vero, 1160 nM; in the data set with HL-60, 530 nM; in the data set with L02, 1990 nM; in the data set on MDA-MB-231 [1] it was 2900 nM. Further, the IC50 in the data set on A549 is 690 nM. The viability at 10 µM in the data set on MDA-MB-231 [6] was 51.2%. Moreover, the Drug metabolism result in data set [2] is “Metabolite_Detected”.
